A short description of experiment [1]: Inhibition of rat liver microsomal Steroid 5-alpha-reductase after 30 mins by scintillation counting. In outline: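 Rat liver microsomes containing both type 1 and type 2 5α-reductase. [³H]T and [³H]DHT spots were separated by TLC, cut out and extracted with ethyl acetate, then counted by liquid scintillation.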
Experiment [2] has as its system PC-3. The experiment is described as follows: Anticancer activity against human PC3 cells xenografted in sc dosed SCID mouse assessed as inhibition of tumor growth at 20 mg/kg, ip qd for 14 days. Format: functional. In outline: (§1)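 PC-3 xenografts in SCID mice; calipers tracked tumor volume once palpable, and dosing began at an average volume of ~50–100 mm³. Groups of 5 mice received one intraperitoneal dose daily for 14 days, formulated in 15% PEG 400, 5% EtOH and 80% H₂O, alongside a vehicle-only group. Tumor size and body weight were recorded every two days for 28 days; tumor size given as mean ± S.E.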

In experiment [3] the test system is PC-3. Put plainly: Anticancer activity against human PC3 cells xenografted in sc dosed SCID mouse assessed as inhibition of tumor growth at 80 mg/kg, ip qd for 14 days. The experiment is classed as functional. As to conditions: PC-3, sc, 336 h. In short, it runs like this:
as §1
In general terms: In xenograft studies the graft and the host belong to different species.

The species named for another experiment is Rattus norvegicus. Put plainly: Inhibition of rat liver microsomal Steroid 5-alpha-reductase at 5 uM after 30 mins by scintillation counting. In outline:
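Rat liver microsomal 5α-reductase (types 1 and 2) was incubated with 35 nM [³H]testosterone, 1.0 mM NADPH, 1 mM DTT and 40 mM potassium phosphate pH 6.5. Steroids were separated by TLC and the spots extracted with ethyl acetate for scintillation counting. Percent inhibition was taken at a single fixed test concentration.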

Each structure is given as a SMILES string. Active and inactive are the calls of the source. No cut-off for these calls is given here.

Broadly, the IC50 is the concentration needed to halve the response being measured. Read a low IC50 as inhibition by little substance. A word on the inhibition: it is how much of the control response was suppressed. One may read the inhibition in vivo as the drop in the measured response relative to a control, in per cent.

As to `O=C(O[C@@H]1Cc2c(O)cc(O)cc2O[C@@H]1c1cc(O)c(O)c(O)c1)c1cc(O)c(O)c(O)c1` [EPIGALOCATECHIN GALLATE], in experiment [1], inhibition was half-maximal at 6290 nM (IC50). Further, in the experiment with PC-3 [2], the inhibition result is “inactive”. In addition, the inhibition in vivo at 80 mg/kg in the experiment on PC-3 [3] was 32%.
`CC(C)=CC(=O)O[C@@H]1Cc2c(O)cc(O)cc2O[C@@H]1c1cc(O)c(O)c(O)c1` had an inhibition in the experiment listed under Rattus norvegicus of 36%.
As for `CCCCCCCCCCCCCCCCCC(=O)O[C@@H]1Cc2c(O)cc(O)cc2O[C@@H]1c1cc(O)c(O)c(O)c1`, in experiment [1], the IC50 was found to be 730 nM.
`CCCCCCCCCCCCCCCCCCCCCC(=O)O[C@@H]1Cc2c(O)cc(O)cc2O[C@@H]1c1cc(O)c(O)c(O)c1` had an inhibition in the experiment filed under Rattus norvegicus of 28.3%.
Same read-out and setting: the figure for `CC(=O)Oc1cc(OC(C)=O)c2c(c1)O[C@H](c1cc(OC(C)=O)c(OC(C)=O)c(OC(C)=O)c1)[C@H](OC(=O)c1cc(OC(C)=O)c(OC(C)=O)c(OC(C)=O)c1)C2` is 0.5%.
`CCCCCCCC/C=C\CCCCCCCC(=O)O[C@@H]1Cc2c(O)cc(O)cc2O[C@@H]1c1cc(O)c(O)c(O)c1`: the IC50 in experiment [1] was determined as 740 nM.
The same measure, in the same setting: to `CCCCCCCCCC(=O)O[C@@H]1Cc2c(O)cc(O)cc2O[C@@H]1c1cc(O)c(O)c(O)c1` belongs 2940 nM; to `CC(C)(C)C1CCC(C(=O)O[C@@H]2Cc3c(O)cc(O)cc3O[C@@H]2c2cc(O)c(O)c(O)c2)CC1` (some centres not stated), 1190 nM.
As to `C/C=C(\C)C(=O)O[C@@H]1Cc2c(O)cc(O)cc2O[C@@H]1c1cc(O)c(O)c(O)c1`, in the experiment filed under Rattus norvegicus, the inhibition came to 29.1%.
With `CCCCCCCCCCCCCCCC(=O)O[C@@H]1Cc2c(O)cc(O)cc2O[C@@H]1c1cc(O)c(O)c(O)c1`, the 50% inhibitory concentration (IC50) in experiment [1] came out at 530 nM. In other words, the sub-micromolar range.
`CC/C=C\C/C=C\C/C=C\CCCCCCCC(=O)O[C@@H]1Cc2c(O)cc(O)cc2O[C@@H]1c1cc(O)c(O)c(O)c1` yielded an IC50 in experiment [1] of 780 nM.
In experiment [1], `CCCCCC/C=C\CCCCCCCC(=O)O[C@@H]1Cc2c(O)cc(O)cc2O[C@@H]1c1cc(O)c(O)c(O)c1` gave an IC50 of 480 nM. Besides, the inhibition in vivo at 20 mg/kg in the experiment with PC-3 [2] (PC-3, sc, 336 h, route subcutaneous) stood at 38%.
As to `CCCCCCCCCCCCCCCCCCCC(=O)O[C@@H]1Cc2c(O)cc(O)cc2O[C@@H]1c1cc(O)c(O)c(O)c1`, the inhibition in the experiment filed under Rattus norvegicus came to 47.9%.
On the same count and under the same terms, to `CC(=O)O[C@@H]1Cc2c(O)cc(O)cc2O[C@@H]1c1cc(O)c(O)c(O)c1` belongs 3%; to `O=C(Nc1ccc(Cl)cc1)O[C@@H]1Cc2c(O)cc(O)cc2O[C@@H]1c1cc(O)c(O)c(O)c1`, 19.1%.
The same measure, in the same setting: to `CCCCCC(=O)O[C@@H]1Cc2c(O)cc(O)cc2O[C@@H]1c1cc(O)c(O)c(O)c1` belongs 46%.
In experiment [1], `O=C(O[C@@H]1Cc2c(O)cc(O)cc2O[C@@H]1c1cc(O)c(O)c(O)c1)c1ccc(Cl)cc1` displayed an IC50 of 1600 nM.
As to `CCCCCCCCCCCCCC(=O)O[C@@H]1Cc2c(O)cc(O)cc2O[C@@H]1c1cc(O)c(O)c(O)c1`, half-maximal inhibition in experiment [1] (IC50) required 600 nM.
In the experiment filed under Rattus norvegicus, `C#CCCCC(=O)O[C@@H]1Cc2c(O)cc(O)cc2O[C@@H]1c1cc(O)c(O)c(O)c1` displayed an inhibition of 48.8%.
In the case of `CC(C)=CCC/C(C)=C/C(=O)O[C@@H]1Cc2c(O)cc(O)cc2O[C@@H]1c1cc(O)c(O)c(O)c1`, the IC50 in experiment [1] was found to be 2240 nM. This counts as single-digit micromolar.
In the case of `Cc1ccc(C(=O)O[C@@H]2Cc3c(O)cc(O)cc3O[C@@H]2c2cc(O)c(O)c(O)c2)cc1`, the concentration for half-maximal inhibition (IC50) in experiment [1] turned out to be 1320 nM.
The same measure, in the same setting: to `CCCCCCCCCCCC(=O)O[C@@H]1Cc2c(O)cc(O)cc2O[C@@H]1c1cc(O)c(O)c(O)c1` belongs 770 nM.
Consider `CCCC(=O)O[C@@H]1Cc2c(O)cc(O)cc2O[C@@H]1c1cc(O)c(O)c(O)c1`, for which the inhibition in the experiment filed under Rattus norvegicus was 35%.
In experiment [1], `CCCCCCC/C=C/C(=O)O[C@@H]1Cc2c(O)cc(O)cc2O[C@@H]1c1cc(O)c(O)c(O)c1` registered an IC50 of 2470 nM.
Consider `O=C(Nc1ccc2ccccc2c1)O[C@@H]1Cc2c(O)cc(O)cc2O[C@@H]1c1cc(O)c(O)c(O)c1`, for which the inhibition in the experiment listed under Rattus norvegicus came out at 28.7%.
On the same count and under the same terms, to `CCCCCCCC(=O)O[C@@H]1Cc2c(O)cc(O)cc2O[C@@H]1c1cc(O)c(O)c(O)c1` belongs 49.3%.
On the same count and under the same terms, to `Cc1ccc(NC(=O)O[C@@H]2Cc3c(O)cc(O)cc3O[C@@H]2c2cc(O)c(O)c(O)c2)cc1` belongs 0.8%.
Consider `CC1=C(/C=C/C(C)=C/C=C/C(C)=C/C(=O)O[C@@H]2Cc3c(O)cc(O)cc3O[C@@H]2c2cc(O)c(O)c(O)c2)C(C)(C)CCC1`, for which, in experiment [1], half-maximal inhibition (IC50) was put at 760 nM. This lies in the sub-micromolar range.
As to `COc1cc(OC)c2c(c1)O[C@H](c1cc(OC)c(OC)c(OC)c1)[C@H](OC(=O)c1cc(OC)c(OC)c(OC)c1)C2`, the inhibition in the experiment filed under Rattus norvegicus is 8.4%.

The record behind these values is ChEMBL document CHEMBL1629427, “Synthesis and structure-activity relationship of 3-O-acylated (-)-epigallocatechins as 5α-reductase inhibitors” (Eur J Med Chem, 2010).
